The source made the active and inactive calls. The calls are words filed in the database; no cut-off is given here.
Columns and labels:
[1] = system: Escherichia coli; test: Synergistic antibacterial activity against NDM-1 producing Escherichia coli assessed ass MIC of ceftazidime/avibactam at 32 ug/ml by broth microdilution method; assay type: functional; conditions: dose 32 µg/ml
How it was run: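 MIC of ceftazidime-avibactam (avibactam fixed at 4 µg/mL) by CLSI broth microdilution in Mueller-Hinton broth. Used the NDM-1-producing multidrug-resistant E. coli clinical isolate SI-001M at 5 × 10⁴ CFU/well, with and without inhibitor at a fixed 32 µg/ml. No colistin added. Triplicate determinations.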

[2] = system: Escherichia coli; test: Synergistic antibacterial activity against NDM-1 producing Escherichia coli assessed as MIC of imipenem at 32 ug/ml by broth microdilution method; assay type: functional; conditions: dose 32 µg/ml
[3] = Inhibition of beta-lactamase NDM1 (unknown origin) expressed in Escherichia coli BL21(DE3) using cefotaxime/nitrocefin as substrate by measuring substrate hydrolysis by spectrophotometric analysis
How it was run: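 His-tagged enzyme from E. coli BL21(DE3) pET-15b, affinity-purified, 1-70 nM final. Reporter substrate 120 μM cefotaxime (260 nm) or 100 μM nitrocefin (482 nm), 30 °C, 50 mM HEPES pH 7.5. Inhibitor 0.5–1,000 μM final; competitive Ki from v0/vi vs [I] slope or Dixon plot. Triplicate.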

[4] = Inhibition of beta-lactamase NDM-1 (unknown origin) expressed in Escherichia coli LZ2310 assessed as potentiation of ceftazidime antibacterial activity by measuring ceftazidime induced diameter of inhibition zone at 80 uM incubated for 18 hrs by disk diffusion method (reference value: 15 mm)
How it was run: (§1)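 Efflux-deficient E. coli LZ2310 (NorE, MdfA, AcrA knocked out) carrying pLB-II with the cloned MBL gene. Mueller-Hinton, CLSI disk diffusion; antibiotic disks (30 µg cefoxitin for VIM-2, 10 µg ampicillin for VIM-4, 30 µg ceftazidime for NDM-1/IMP-1) loaded with inhibitor in DMSO (≤15 µL). Zone diameter after 18 h, 35 ± 1 °C; DMSO and 220 µg EDTA controls. Triplicate.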

[5] = Inhibition of beta-lactamase VIM2 (unknown origin) expressed in Escherichia coli BL21(DE3) using imipenem as substrate by measuring substrate hydrolysis at 100 uM by spectrophotometric analysis
How it was run: (§2)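 Purified enzyme (overproduced in E. coli BL21(DE3), pET-9a; ion-exchange and gel filtration), 1-70 nM final. Reporter substrate 150 μM imipenem, read at 300 nm, 30 °C, 50 mM HEPES pH 7.5. Single-point screen at 100 or 200 μM; Ki from v0/vi vs [I] (0.5–1,000 μM final) assuming competitive inhibition, or Dixon plot. Triplicate.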

[6] = system: Escherichia coli; test: Synergistic antibacterial activity against NDM-1 producing Escherichia coli assessed as MIC of meropenem at 32 ug/ml by broth microdilution method; assay type: functional; conditions: dose 32 µg/ml
[7] = Inhibition of beta-lactamase IMP-1 (unknown origin) expressed in Escherichia coli BL21(DE3) using imipenem as substrate by measuring substrate hydrolysis by spectrophotometric analysis; how it was run: as §2
[8] = Inhibition of beta-lactamase VIM4 (unknown origin) expressed in Escherichia coli BL21(DE3) using imipenem as substrate by measuring substrate hydrolysis at 100 uM by spectrophotometric analysis; how it was run: as §2
[9] = Inhibition of beta-lactamase VIM2 (unknown origin) expressed in Escherichia coli BL21(DE3) using imipenem as substrate by measuring substrate hydrolysis at 200 uM by spectrophotometric analysis; how it was run: as §2
[10] = Inhibition of beta-lactamase VIM4 (unknown origin) expressed in Escherichia coli BL21(DE3) using imipenem as substrate by measuring substrate hydrolysis at 200 uM by spectrophotometric analysis; how it was run: as §2
[11] = system: Escherichia coli; test: Antibacterial activity against NDM-1 producing Escherichia coli in presence of colistin by broth microdilution method.; assay type: functional
[12] = Inhibition of beta-lactamase L1 (unknown origin) expressed in Escherichia coli BL21(DE3) using nitrocefin as substrate by measuring substrate hydrolysis at 100 uM preincubated for 30 mins by spectrophotometric analysis
How it was run: (§3)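 Enzyme 0.2–0.8 nM in 25 mM HEPES pH 7.5 with 50 μM ZnCl2 final, pre-incubated 30 min at 21 °C with inhibitor (100 μM screen). Nitrocefin 100 μM final, read at 482 nm, 30 °C. Residual activity vs three uninhibited samples; Ki (1–100 μM inhibitor) from Hanes linearization, competitive model. Triplicate.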

[13] = molecular target: Hydroxyacylglutathione hydrolase (Homo sapiens); test: Inhibition of human Glyoxalase II expressed in Escherichia coli BL21 (DE3)
[14] = Inhibition of beta-lactamase L1 (unknown origin) expressed in Escherichia coli BL21(DE3) using nitrocefin as substrate by measuring substrate hydrolysis at 200 uM preincubated for 30 mins by spectrophotometric analysis
[15] = system: Escherichia coli; test: Synergistic antibacterial activity against NDM-1 producing Escherichia coli assessed as MIC of ceftazidime at 32 ug/ml by broth microdilution method; assay type: functional; conditions: dose 32 µg/ml
[16] = Inhibition of beta-lactamase VIM2 (unknown origin) expressed in Escherichia coli BL21(DE3) using imipenem as substrate by measuring substrate hydrolysis by spectrophotometric analysis; how it was run: as §2
[17] = Inhibition of beta-lactamase L1 (unknown origin) expressed in Escherichia coli BL21(DE3) using nitrocefin as substrate by measuring substrate hydrolysis preincubated for 30 mins by spectrophotometric analysis; how it was run: as §3
[18] = Inhibition of beta-lactamase VIM-2 (unknown origin) expressed in Escherichia coli LZ2310 assessed as potentiation of cefoxitin antibacterial activity by measuring cefoxitin induced diameter of inhibition zone at 80 uM incubated for 18 hrs by disk diffusion method (reference value: 14 mm); how it was run: as §1
[19] = Inhibition of beta-lactamase VIM4 (unknown origin) expressed in Escherichia coli BL21(DE3) using imipenem as substrate by measuring substrate hydrolysis by spectrophotometric analysis; how it was run: as §2
[20] = Inhibition of beta-lactamase IMP-1 (unknown origin) expressed in Escherichia coli BL21(DE3) using imipenem as substrate by measuring substrate hydrolysis at 200 uM by spectrophotometric analysis; how it was run: as §2
[21] = Inhibition of beta-lactamase IMP-1 (unknown origin) expressed in Escherichia coli BL21(DE3) using imipenem as substrate by measuring substrate hydrolysis at 100 uM by spectrophotometric analysis; how it was run: as §2
[22] = Inhibition of beta-lactamase VIM-2 (unknown origin) expressed in Escherichia coli LZ2310 assessed as potentiation of cefoxitin antibacterial activity by measuring cefoxitin induced diameter of inhibition zone at 320 uM incubated for 18 hrs by disk diffusion method (reference value: 14 mm); how it was run: as §1
[23] = Inhibition of beta-lactamase IMP-1 (unknown origin) expressed in Escherichia coli LZ2310 assessed as potentiation of ceftazidime antibacterial activity by measuring ceftazidime induced diameter of inhibition zone at 320 uM incubated for 18 hrs by disk diffusion method (reference value: 9 mm); how it was run: as §1
[24] = Inhibition of beta-lactamase VIM-2 (unknown origin) expressed in Escherichia coli XL-1 assessed as potentiation of cefoxitin antibacterial activity by measuring cefoxitin induced diameter of inhibition zone at 320 uM incubated for 18 hrs by disk diffusion method (reference value: 8 mm)
How it was run: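 Wild-type efflux E. coli XL-1 Blue transformed with pLB-II-VIM-2. Mueller-Hinton disk diffusion per CLSI, 30 µg cefoxitin disks loaded with inhibitor dissolved in DMSO (≤15 µL). Growth-inhibition zone measured after 18 h at 35 ± 1 °C; DMSO negative and 220 µg EDTA positive controls. Triplicate.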

[25] = Inhibition of beta-lactamase NDM1 (unknown origin) expressed in Escherichia coli BL21(DE3) using cefotaxime/nitrocefin as substrate by measuring substrate hydrolysis at 100 uM by spectrophotometric analysis
[26] = Inhibition of beta-lactamase NDM1 (unknown origin) expressed in Escherichia coli BL21(DE3) using cefotaxime/nitrocefin as substrate by measuring substrate hydrolysis at 200 uM by spectrophotometric analysis
[27] = Inhibition of beta-lactamase CphA (unknown origin) expressed in Escherichia coli BL21(DE3) using imipenem as substrate by measuring substrate hydrolysis by spectrophotometric analysis
How it was run: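 Enzyme 0.2–0.8 nM in 15 mM cacodylate pH 6.5, no added zinc, pre-incubated 30 min at 21 °C with inhibitor (100 μM screen). Imipenem substrate added from 10 mM stock; hydrolysis at 300 nm, 30 °C. Residual activity vs three uninhibited samples; Ki (1–100 μM inhibitor) by Hanes linearization, competitive model. Triplicate.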

[28] = Binding affinity to beta-lactamase VIM-2 expressed in Escherichia coli BL21(DE3) assessed as dissociation constant at 25 degC by isothermal titration calorimetry
How it was run: (§4)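 VIM-2 (19 μM) in 10 mM HEPES-NaOH, 0.15 M NaCl, 50 μM ZnSO4, pH 7.5, DMSO matched to ligand (1-2% final). One 0.5 μl then 19 × 2 μl injections of compound (200-400 μM), 150 s apart, 25 °C. Buffer dilution heats subtracted; nonlinear least-squares fit for n, Ka, ΔH; compound concentration adjusted in fitting so n ≈ 1.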

[29] = Binding affinity to beta-lactamase VIM-2 expressed in Escherichia coli BL21(DE3) assessed as Gibbs free energy at 25 degC by isothermal titration calorimetry; how it was run: as §4
[30] = Binding affinity to beta-lactamase VIM-2 expressed in Escherichia coli BL21(DE3) assessed as change in enthalpy at 25 degC by isothermal titration calorimetry; how it was run: as §4
[31] = Binding affinity to beta-lactamase VIM-2 expressed in Escherichia coli BL21(DE3) assessed as association constant at 25 degC by isothermal titration calorimetry; how it was run: as §4
[32] = Binding affinity to beta-lactamase VIM-2 expressed in Escherichia coli BL21(DE3) assessed as change in entropy at 25 degC by isothermal titration calorimetry; how it was run: as §4

Row | Compound | Ki [3] | inhibition zone (IZ) [4] | inhibition [5] | Ki [7] | inhibition [9] | inhibition [12] | inhibition [14] | Ki [16] | Ki [19] | inhibition zone (IZ) [22] | inhibition zone (IZ) [23] | inhibition zone (IZ) [24] | other results
1 | S=c1[nH]nc(-c2cccc(-c3ccccc3)c2)n1/N=C/c1ccc(OCc2ccccc2)cc1 | 1.8 µM | 15 mm | inactive | 9 µM | inactive | inactive | inactive | – | – | – | – | – | MIC [1]: > 256 µg/mL; MIC [2]: 8 µg/mL; MIC [6]: 64 µg/mL; inhibition [8]: inactive; inhibition [10]: inactive; MIC [11]: > 256 µg/mL; IC50 [13]: 23.4 µM; MIC [15]: > 256 µg/mL
2 | O=C(O)c1ccccc1/C=N/n1c(-c2ccc(-c3ccccc3)cc2)n[nH]c1=S | 1.3 µM | 15 mm | – | 32.4 µM | – | – | – | 2500 nM | 4 µM | – | – | – | MIC [1]: > 256 µg/mL; MIC [2]: 8 µg/mL; MIC [6]: 32 µg/mL; MIC [11]: > 256 µg/mL; Ki [17]: 900 nM; inhibition zone (IZ) [18]: 15 mm; MIC [15]: > 256 µg/mL
3 | O=C(O)c1ccccc1/C=N/n1c(-c2ccc(Cl)cc2)n[nH]c1=S | 7.6 µM | 15 mm | inactive | – | inactive | 60% | – | – | 7 µM | – | – | – | inhibition [20]: inactive; inhibition [21]: inactive
4 | S=c1[nH]nc(-c2ccc(-c3ccccc3)cc2)n1/N=C/c1ccc(OCc2ccccc2)cc1 | – | – | inactive | 11.4 µM | inactive | inactive | inactive | – | – | 16 mm | 11 mm | 10 mm | inhibition [8]: inactive; inhibition [10]: inactive; inhibition [25]: 64%
5 | O=C(O)c1ccccc1/C=N/n1c(-c2ccccc2O)n[nH]c1=S | – | – | – | – | – | 40% | – | 2200 nM | 3 µM | 17 mm | 12 mm | 10 mm | inhibition [26]: inactive; inhibition [20]: inactive; inhibition [25]: inactive; inhibition [21]: inactive
6 | Oc1ccc(/C=N/n2c(-c3ccccc3-c3ccccc3)n[nH]c2=S)c(O)c1 | 6.4 µM | 15 mm | – | 12 µM | – | inactive | inactive | 4500 nM | 9 µM | – | – | – | inhibition zone (IZ) [18]: 14 mm
7 | O=C(O)c1ccccc1/C=N/n1c(-c2cccc(-c3ccccc3)c2)n[nH]c1=S | 4.2 µM | – | – | 17.7 µM | – | – | – | 200 nM | 0.04 µM | 15 mm | 9 mm | 9 mm | Ki [27]: 4 µM; Kd [28]: 68 nM; deltaG [29]: -9.8 kcal/mol; Ki [17]: 600 nM; deltaH [30]: -7.2 kcal/mol; Ka [31]: 1.5 10^7/M; -TdeltaS [32]: 2.6 kcal/mol

Source: ChEMBL document CHEMBL4706580, “4-Amino-1,2,4-triazole-3-thione-derived Schiff bases as metallo-β-lactamase inhibitors” (Eur J Med Chem, 2020)
